From PubChem BioAssay
A1 inh: inhibitors of the anti-apoptotic protein A1, read as caspase activation | MEF A1-2A-BIM cells, Caspase-Glo 3/7 luminescence, 3 h; percent of clofoctol response, vehicle zero | 330,000 compounds, 0.066% hits | caspase activation, % (no concentration beside the values);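 active means over half of replicate activation scores above 10%, or exactly half above 10 with the replicate mean above 10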
KLF5 inh: inhibitors of KLF5 expression | DLD-1 KLF5 promoter-luciferase reporter, luminescence | inhibition, % at 5 µM | 290,000 compounds, 0.23% hits;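 active means inhibition above a per-plate limit of that plate's mean compound inhibition plus 3 SD, cut at about 60% in these data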;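 further: higher means less KLF5 promoter-driven luciferase light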
Beta cell apopt: blocks beta cell apoptosis | INS-1E cytokine-induced death, ATP luminescence, 48 h; percent of positive-control rescue, neutral wells zero | protection from apoptosis, % (no concentration beside the values) | 300,000 compounds, 0.8% hits;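 active means Every replicate reaches about 75%, or at least half do and their mean reaches it too, limit read from the data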;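 further: higher means more ATP so stronger rescue from cytokine killing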
HIF activator: HIF pathway transcriptional activation; U2OS HRE-luciferase reporter, luminescence; normalized: DMSO 0%, desferrioxamine 100%; activation, % at 7.5 µM (by protocol); 300,000 compounds, 0.32% hits; AID 1910;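 active means mean activation of at least 10% of the iron chelator positive control signal, with at least half of replicates also reaching 10%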
T cruzi inh: T. cruzi replication inhibition. T. cruzi beta-gal in NIH3T3, luminescence, 90 h. inhibition, % (no concentration beside the values). 300,000 compounds, 1.4% hits. AID 1885;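 active means mean inhibition across valid replicates above about 55%, limit read from the data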;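 further: signal also drops with host cell toxicity which is not excluded here; higher percent means less beta-gal luminescence so fewer parasites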
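System – NIH/3T3 host cells with β-galactosidase reporter T. cruzi · Doses – single 50 nL compound addition per well in DMSO · Reagent – 5000 T. cruzi trypomastigotes/well · Medium – Low-serum DMEM with 2% FBS · Timing – ≥90 h infection period, 3 h prior cell attachment · Evaluation – parasite load inhibition, % · Technique – GalScreen luminescence, 60 min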
Numbers stand for hits; - = inactive; . = not tested or not shown. Most compounds without a hit are left out; they make up all but 2.3% or so of the library.

SMILES	A1 inh	KLF5 inh	Beta cell apopt	HIF activator	T cruzi inh
Fc1ccc(CNc2nc(-c3cccnc3)nc3ccccc23)cc1	-	-	-	-	56.3
CCOC(=O)c1sc(NC(=S)NC(=O)C23CC4CC(CC(C4)C2)C3)cc1C	-	-	-	-	-
COc1ccccc1NS(=O)(=O)c1cccc(C(=O)NCC(c2ccc(F)cc2)N2CCOCC2)c1 (stereo unspecified)	-	.	.	-	-
CC(C)c1ccc(-n2cnn(-c3ncccc3[N+](=O)[O-])c2=O)cc1	-	-	-	-	-
COC(CN(C(=O)CCl)C(C(=O)NC1CCCCC1)c1ccc(Cl)cc1)OC (stereo unspecified)	-	-	.	63	-
O=S(=O)(Nc1nc2ccccc2s1)c1cc(F)ccc1F	-	-	-	-	-
Cc1cccc(OCc2nnc(-c3ccc(F)cc3)o2)c1	-	.	-	.	.
Cc1sc(NC(=O)Cc2ccc3c(c2)OCO3)nc1-c1ccc2c(c1)CCN2C(=O)c1ccccc1F	-	-	-	-	56
CCCOc1ccc(CNCCCOCC)cc1OC	-	-	-	-	63
CCOCCCNC(=S)Nc1cc(C)cc(C)c1	-	-	-	143	-
O=C1C2C(c3ccccc3)CC=CC2[C@H](c2ccc(C(F)(F)F)cc2)N1Cc1ccccc1 (stereo partly specified)	-	.	-	-	-
Cc1nn(Cc2ccccc2Cl)c(C)c1NC(=O)CCCn1nc([N+](=O)[O-])c(Cl)c1C	-	-	-	-	71
CSCCC(NC(=O)COc1ccccc1)C(=O)N1CCN(c2ccccc2Cl)CC1 (stereo unspecified)	-	.	-	-	-
CCCc1cc(=O)oc2cc(OCc3ccc(C(=O)O)cc3)ccc12	-	-	-	-	-
O=[N+]([O-])c1ccc(N2CCN(C(=S)NCc3ccc(Cl)cc3)CC2)cc1	-	-	96.5	-	56.5
O=C(NCc1ccc(F)cc1)C(c1ccccc1)c1ccccc1	-	-	-	-	-
Cc1ccc2c(c1)N(C(=O)CCC(=O)NCCCN1CCC(Cc3ccccc3)CC1)CCO2	-	-	99	-	-
Cc1ccc(S(=O)(=O)N2CCN(C(=O)CC(C)n3nc(C)c(Cl)c3C)CC2)cc1C (stereo unspecified)	-	-	-	-	-
COc1cc(OC)cc(C(=O)Nc2ccn(C)n2)c1	-	.	-	.	.
COc1ccc(OC)c(NC(=O)C(=O)N/N=C(\C)CC(=O)Nc2ccc(Cl)cn2)c1	-	-	-	-	-
Cc1cc(F)ccc1S(=O)(=O)Nc1ccccc1C(=O)Nc1ncn[nH]1	-	-	-	-	-
COc1cc(CN(C)CC2CCCN(CCc3ccccc3F)C2)cc(Cl)c1OC (stereo unspecified)	-	-	.	-	57.7
CCc1nnc(NC(=O)c2oc3ccccc3c2COC(C)C)s1	-	.	-	.	.
CC1CN(C(=O)CCC(=O)NCCCN2CCN(Cc3ccccc3)CC2)c2cc(Cl)ccc2O1 (stereo unspecified)	-	-	-	-	-
COC(=O)c1ccc(OC)c(CN2CCCN(Cc3cc(C)ccc3C)S2(=O)=O)c1	-	-	-	-	69
SMILES	A1 inh	KLF5 inh	Beta cell apopt	HIF activator	T cruzi inh
Cc1cc(Nc2cccc([N+](=O)[O-])c2)n2c(nc3ccccc32)c1C#N	-	-	107.7	-	76.2
N#C/C(=C\c1ccc(/C=C(/C#N)c2nn(CCO)c(N)c2C#N)cc1)c1nn(CCO)c(N)c1C#N	-	-	-	155	-
CC1=C/C(=N\OS(=O)(=O)c2ccccc2)C(C)=CC1=O	16.6	-	112.1	.	.
COC(=O)C1Cc2c([nH]c3ccccc23)C2(CCN(Cc3ccccc3)CC2)N1 (stereo unspecified)	-	-	.	-	71
CCN(CC)c1ccc(N)cc1	-	.	108.4	.	.
Cc1ccccc1Nc1nc(-c2cccnc2)nc2ccccc12	-	-	-	-	58.9
S=C(NCCCc1ccccc1)Nc1ccccc1	-	-	-	.	.
c1ccc(-c2nc(NCc3cccnc3)c3oc4ccccc4c3n2)cc1	-	-	-	-	55.9
Cn1nnnc1SCCNCc1cccc2ccccc12	-	-	-	-	70
COc1ccc(OC)c(-c2nn(-c3ccccc3)cc2C(=O)NCC(c2cccs2)N2CCOCC2)c1 (stereo unspecified)	-	.	-	-	-
COc1ccc(-c2nc(CN3CCCCC3c3cccnc3)c(C)o2)c(F)c1 (stereo unspecified)	-	-	-	-	64
CCC(=O)NC(c1ccccc1OC)c1ccc2cccnc2c1O (stereo unspecified)	-	-	109.1	35.2	59.5
CC(OC(=O)CCC(=O)N1CCN(S(=O)(=O)c2ccc3ccccc3c2)CC1)C(=O)NC(N)=O (stereo unspecified)	-	-	-	-	-
COc1ccc(CNCCC(c2ccc(OC(C)C)cc2)C(C)C)cc1OC (stereo unspecified)	-	-	86.5	-	72.8
C/C(=N\NC(=O)c1nnn(-c2nonc2N)c1CN(C)c1ccccc1)c1ccccc1O	-	-	90	-	64
COc1ccc(C)cc1NC(=O)CN1C(=O)COc2ccc(S(=O)(=O)N3CCCCC3)cc21	-	-	-	-	-
COc1ccc(OC)c(-c2nc(C(=O)NC3CCN(Cc4ccccc4)CC3)cc3c2[nH]c2ccccc23)c1	-	-	.	-	-
O=C(CN1CCOCC1)N/N=C/c1cccc2ccccc12	-	-	-	-	-
Cc1ccc(Cn2nc(C)c(NC(=O)CCCn3nc([N+](=O)[O-])c(Cl)c3C)c2C)cc1	-	-	-	-	-
Cc1ccc(-c2nc(NC(=O)c3ccc(S(=O)(=O)N(CCC#N)CCC#N)cc3)sc2-c2ccccc2)cc1	-	-	-	-	56
COCC1CCCCN1Cc1cn[nH]c1-c1ccc(OC)cc1OC (stereo unspecified)	-	-	-	-	-
N#Cc1nc(-c2cccc(Cl)c2)oc1N1CCC(C(N)=O)CC1	-	-	-	-	-
Cc1ccc2c(c1)N(C(=O)CCC(=O)NCCCN1CCN(C)CC1)CCO2	.	-	-	-	-
CSc1cccc(N2CC(C(=O)Nc3ccccc3N3CCCC3)CC2=O)c1 (stereo unspecified)	-	.	-	-	-
CCN(CC)CCNc1nc(-c2ccccc2)c2c(c1C#N)CC(C)(C)OC2	-	-	-	-	56
N#Cc1ccccc1S(=O)(=O)N1CCN(C(=O)C2CCCC2)CC1	-	-	-	-	-
O=C(CN1C(=O)CSc2ccc(S(=O)(=O)N3CCOCC3)cc21)NCc1ccc(Cl)cc1	-	-	-	-	-
O=C(N/N=C/c1cn(-c2ccccc2)nc1-c1ccc(F)cc1)c1ccc(Br)o1	-	-	109.8	-	-
